# Read-outs that look alike come from different tables or passages of the source.
# Columns and labels:
# [1] = 12 weeks, clinical data, cited from earlier work
# [2] = target: bile salt export pump (BSEP) (Homo sapiens, UniProt O95342); experiment: BSEP membrane vesicle taurocholate transport inhibition; assay type: biochemical
# Summary of the method: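 ATP-dependent taurocholate uptake into membrane vesicles carrying human BSEP. Transport inhibition was measured across several taurocholate concentrations crossed with several test-compound concentrations. Data were fit with Michaelis-Menten kinetics to give the Ki and the inhibition type. These values were then used as inputs to DILIsym v6A.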
# HepG2 cells [3] = experiment: ROS formation by dihydroethidium; assay type: cell-based; settings: for RNS/ROS production rate constant 1: DILIsym input parameter, oxidative stress
# Summary of the method: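 HepG2 cells were exposed to a range of test-compound concentrations for 6 or 24 h, and ROS formation was read by dihydroethidium fluorescence. Three independent studies were run, each in triplicate. Intracellular compound level came from LC/MS/MS of cell lysate from a parallel culture, corrected for lysate and cell volume. DILIsym oxidative-stress parameters were fit by simulating the data under a steady-state in vitro dosing scheme.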
# HepG2 cells [4] = experiment: Seahorse oxygen consumption rate; assay type: cell-based; settings: DILIsym input parameter
# Summary of the method: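 Oxygen consumption rate was measured in HepG2 cells after 24 h incubation with the test compound. It was related to intracellular compound concentration, measured by LC/MS/MS on a parallel culture with lysate values corrected for lysate and cell volume. Three independent studies were run on HepG2 cells, each in triplicate. The data were translated into DILIsym v6A mitochondrial-dysfunction parameters (ETC inhibition, uncoupling).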
# Chain of bile salt export pump (BSEP) (O95342 whole entry): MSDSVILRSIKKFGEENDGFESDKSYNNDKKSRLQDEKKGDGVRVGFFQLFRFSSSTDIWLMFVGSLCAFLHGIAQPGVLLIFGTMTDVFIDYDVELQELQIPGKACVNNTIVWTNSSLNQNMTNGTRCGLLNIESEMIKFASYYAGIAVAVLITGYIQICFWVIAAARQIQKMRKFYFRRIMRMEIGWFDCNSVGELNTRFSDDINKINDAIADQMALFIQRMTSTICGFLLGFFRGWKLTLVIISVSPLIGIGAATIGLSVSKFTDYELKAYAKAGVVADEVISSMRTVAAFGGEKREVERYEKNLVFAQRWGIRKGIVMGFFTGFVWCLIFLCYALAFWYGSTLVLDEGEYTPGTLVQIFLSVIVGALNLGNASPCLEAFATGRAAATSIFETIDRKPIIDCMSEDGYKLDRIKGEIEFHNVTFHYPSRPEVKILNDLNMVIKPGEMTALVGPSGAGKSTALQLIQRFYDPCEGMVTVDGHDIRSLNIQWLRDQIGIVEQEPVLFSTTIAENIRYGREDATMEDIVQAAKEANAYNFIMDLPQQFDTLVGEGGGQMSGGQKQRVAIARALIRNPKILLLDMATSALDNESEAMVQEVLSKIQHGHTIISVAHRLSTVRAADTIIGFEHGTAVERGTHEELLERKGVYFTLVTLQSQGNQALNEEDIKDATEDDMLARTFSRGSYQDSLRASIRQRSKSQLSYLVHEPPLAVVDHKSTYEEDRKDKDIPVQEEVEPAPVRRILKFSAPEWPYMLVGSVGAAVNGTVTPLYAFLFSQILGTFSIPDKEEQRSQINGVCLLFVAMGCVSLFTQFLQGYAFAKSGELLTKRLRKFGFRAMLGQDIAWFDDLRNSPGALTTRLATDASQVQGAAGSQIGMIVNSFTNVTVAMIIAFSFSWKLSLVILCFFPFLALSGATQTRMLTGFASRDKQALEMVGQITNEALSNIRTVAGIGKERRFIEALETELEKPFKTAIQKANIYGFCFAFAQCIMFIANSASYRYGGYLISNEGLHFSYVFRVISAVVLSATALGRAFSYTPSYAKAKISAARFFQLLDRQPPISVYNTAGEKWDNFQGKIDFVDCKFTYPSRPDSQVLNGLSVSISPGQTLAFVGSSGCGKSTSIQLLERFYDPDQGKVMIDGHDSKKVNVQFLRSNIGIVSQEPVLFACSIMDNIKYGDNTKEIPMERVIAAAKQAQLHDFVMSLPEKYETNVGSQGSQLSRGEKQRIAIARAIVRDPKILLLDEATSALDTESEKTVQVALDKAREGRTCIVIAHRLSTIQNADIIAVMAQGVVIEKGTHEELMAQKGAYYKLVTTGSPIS
smiles,measurement,setting,value
"O=C(N[C@@H]1CC[C@@H](c2cccc(F)c2F)CN(CC(F)(F)F)C1=O)N1CCC(n2c(=O)[nH]c3ncccc32)CC1 [Telcagepant, telcagepant]",Observed ALT > 3X ULN in Clinic,[1]; 140 mg BID,1.9% (5/263)
same,Observed ALT > 3X ULN in Clinic,[1]; 280 mg BID,3.2% (8/265)
same,Ki,[2],19 µM
same,mode of inhibition for BSEP,[2],mixed
same,BSEP inhibition alpha value,[2]; Telcagepant—High parameter set,4.32 Dimensionless
same,BSEP inhibition alpha value,[2]; Telcagepant—Low parameter set,4.32 Dimensionless
same,RNS/ROS production rate constant 1,HepG2 cells [3]; Telcagepant—High parameter set,0.0972 M⁻¹ s⁻¹
same,RNS/ROS production rate constant 1,HepG2 cells [3]; Telcagepant—Low parameter set,0.0972 M⁻¹ s⁻¹
same,Uncoupler 1 effect Hill,HepG2 cells [4]; Telcagepant—High parameter set,No effect
same,Uncoupler 1 effect Km,HepG2 cells [4]; Telcagepant—High parameter set,No effect
same,Uncoupler 1 effect Vmax,HepG2 cells [4]; Telcagepant—High parameter set,No effect
same,Uncoupler 1 effect Hill,HepG2 cells [4]; Telcagepant—Low parameter set,No effect
same,Uncoupler 1 effect Km,HepG2 cells [4]; Telcagepant—Low parameter set,No effect
same,Uncoupler 1 effect Vmax,HepG2 cells [4]; Telcagepant—Low parameter set,No effect
"Cc1cc(C[C@@H](NC(=O)N2CCC(c3cc4ccccc4[nH]c3=O)CC2)C(=O)N2CCN(C3CCN(C)CC3)CC2)cc2cn[nH]c12 [Zavegepant, zavegepant]",BSEP inhibition alpha value,[2],1.368 Dimensionless
same,Ki,[2],> 340 µM
same,mode of inhibition for BSEP,[2],mixed
same,RNS/ROS production rate constant 1,HepG2 cells [3],No ROS production
same,Oxidative stress / increase in ROS in vitro,"HepG2 cells [3]; qualitative, DHE staining, HepG2, 24-h incubation",did not cause an increase in ROS
same,Coefficient for ETC Inhibition 3,HepG2 cells [4]; mitochondrial dysfunction,2 µM
same,Coefficient for ETC inhibition 1,HepG2 cells [4]; mitochondrial dysfunction,1600 µM
same,Max inhibitory effect for ETC inhibition 3,HepG2 cells [4]; mitochondrial dysfunction,1.5 Dimensionless
"N[C@@H]1c2cccnc2[C@H](OC(=O)N2CCC(n3c(=O)[nH]c4ncccc43)CC2)CC[C@H]1c1cccc(F)c1F [Rimegepant, rimegepant]",BSEP inhibition alpha value,[2],Competitive
same,Ki,[2],27.2 µM
same,mode of inhibition for BSEP,[2],competitive
same,RNS/ROS production rate constant 1,HepG2 cells [3],0.0972 M⁻¹ s⁻¹
same,Coefficient for ETC Inhibition 3,HepG2 cells [4]; mitochondrial dysfunction,1.89 µM
same,Coefficient for ETC inhibition 1,HepG2 cells [4]; mitochondrial dysfunction,3470 µM
same,Max inhibitory effect for ETC inhibition 3,HepG2 cells [4]; mitochondrial dysfunction,0.45 Dimensionless
same,Uncoupler 1 effect Hill,HepG2 cells [4]; mitochondrial dysfunction,No effect
same,Uncoupler 1 effect Km,HepG2 cells [4]; mitochondrial dysfunction,No effect
same,Uncoupler 1 effect Vmax,HepG2 cells [4]; mitochondrial dysfunction,No effect
"C[C@@H]1[C@H](c2c(F)ccc(F)c2F)C[C@H](NC(=O)c2cnc3c(c2)C[C@@]2(C3)C(=O)Nc3ncccc32)C(=O)N1CC(F)(F)F [Atogepant, atogepant]",BSEP inhibition alpha value,[2],0.64 Dimensionless
same,Ki,[2],144 µM
same,RNS/ROS production rate constant 1,HepG2 cells [3],0.0947 M⁻¹ s⁻¹
same,Coefficient for ETC Inhibition 3,HepG2 cells [4]; mitochondrial dysfunction,0.1 µM
same,Coefficient for ETC inhibition 1,HepG2 cells [4]; mitochondrial dysfunction,38 170 µM
same,Max inhibitory effect for ETC inhibition 3,HepG2 cells [4]; mitochondrial dysfunction,0.2 Dimensionless
same,Uncoupler 1 effect Hill,HepG2 cells [4]; mitochondrial dysfunction,No effect
same,Uncoupler 1 effect Km,HepG2 cells [4]; mitochondrial dysfunction,No effect
same,Uncoupler 1 effect Vmax,HepG2 cells [4]; mitochondrial dysfunction,No effect
"C[C@@H]1[C@H](c2ccccc2)C[C@H](NC(=O)c2cnc3c(c2)C[C@@]2(C3)C(=O)Nc3ncccc32)C(=O)N1CC(F)(F)F [Ubrogepant, ubrogepant]",BSEP inhibition alpha value,[2],No inhibition
same,mode of inhibition for BSEP,[2],mixed
same,RNS/ROS production rate constant 1,HepG2 cells [3],0.0458 M⁻¹ s⁻¹
same,Max inhibitory effect for ETC inhibition 3,HepG2 cells [4]; mitochondrial dysfunction,0.4 Dimensionless
same,Uncoupler 1 effect Hill,HepG2 cells [4]; mitochondrial dysfunction,4.3 Dimensionless
same,Uncoupler 1 effect Vmax,HepG2 cells [4]; mitochondrial dysfunction,22.5 Dimensionless

# From paper PMC9237996 (Toxicological Sciences, 2022)
